We go through 5 molecules from ChEMBL document CHEMBL5149991 (J Med Chem, 2021).

The target in assay [1] is T1, Histamine H2 receptor (Homo sapiens, UniProt P25021). The experiment in a line: Displacement of [3H]UR-DE257 from human histamine H2 receptor stably expressed in baculovirus infected Sf9 cell membrane co-expressing RG-Salpha S incubated for 60 mins by scintillation counting analysis. It counts as cell membranes.
The target in assay [2] is Histamine H3 receptor (Homo sapiens, UniProt Q9Y5N1). In words: Displacement of [3H]UR-PI294 from human histamine H3 receptor stably expressed in baculovirus infected Sf9 cell membrane co-expressing G-alphai2 and G-beta1gamma2 incubated for 60 mins by scintillation counting analysis. It counts as cell membranes. The procedure, abridged:
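hH3R + Gαi2 + Gβ1γ2 expressed in Sf9 membranes. […] Mean ± SEM from N independent experiments in triplicate.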

Assay [3] deals with T2, D(2) dopamine receptor (Homo sapiens, UniProt P14416). The experiment in a line: Displacement of [3H]N-methylspiperone from human D2 long receptor stably expressed in HEK293T cells co-expressing luciferase and CEK incubated for 140 mins by radioligand competition binding based assay. It counts as cell-based.
T2 sequence (P14416 whole entry): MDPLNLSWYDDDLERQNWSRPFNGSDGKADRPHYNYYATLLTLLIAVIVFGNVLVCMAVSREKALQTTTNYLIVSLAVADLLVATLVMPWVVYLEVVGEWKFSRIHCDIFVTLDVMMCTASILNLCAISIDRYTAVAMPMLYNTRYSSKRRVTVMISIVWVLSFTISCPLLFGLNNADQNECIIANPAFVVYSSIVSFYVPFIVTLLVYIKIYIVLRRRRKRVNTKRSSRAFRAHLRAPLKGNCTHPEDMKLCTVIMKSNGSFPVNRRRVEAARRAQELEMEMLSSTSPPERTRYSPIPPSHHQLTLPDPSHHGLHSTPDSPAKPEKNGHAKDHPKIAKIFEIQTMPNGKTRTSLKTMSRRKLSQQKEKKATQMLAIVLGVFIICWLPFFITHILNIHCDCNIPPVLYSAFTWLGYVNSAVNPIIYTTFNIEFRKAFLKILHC
For assay [4], the target named is T3, D(3) dopamine receptor (Homo sapiens, UniProt P35462). In words: Displacement of [3H]N-methylspiperone from human D3 receptor stably expressed in HEK293T cells co-expressing luciferase and CEK incubated for 140 mins by radioligand competition binding based assay. It is filed as cell-based.
T3 sequence (P35462 whole entry): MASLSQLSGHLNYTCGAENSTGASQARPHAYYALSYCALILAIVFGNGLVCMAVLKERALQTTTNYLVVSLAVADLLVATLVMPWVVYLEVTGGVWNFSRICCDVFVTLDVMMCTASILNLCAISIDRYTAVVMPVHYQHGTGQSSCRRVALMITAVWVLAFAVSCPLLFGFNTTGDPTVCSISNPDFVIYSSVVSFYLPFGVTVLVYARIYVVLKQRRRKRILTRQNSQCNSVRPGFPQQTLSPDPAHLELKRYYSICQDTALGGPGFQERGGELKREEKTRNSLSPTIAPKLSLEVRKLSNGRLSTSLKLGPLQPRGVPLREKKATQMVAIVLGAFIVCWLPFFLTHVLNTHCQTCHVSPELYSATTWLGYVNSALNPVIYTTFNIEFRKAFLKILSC
The target of assay [5] is T1, Histamine H2 receptor. In words: Agonist activity at human histamine H2 receptor stably expressed in HEK293T cells co-expressing ARRB2 incubated for 60 mins by beta-arrestin2 recruitment assay. It is filed as functional, cell-based.
For assay [6], the target named is T1, Histamine H2 receptor. The experiment in a line: Agonist activity at human histamine H2 receptor stably expressed in baculovirus infected Sf9 cell membrane co-expressing RG-Salpha S incubated for 90 mins by [35S]GTPgammaS binding based liquid scintillation counting method. It is filed as functional, cell membranes.
The target of assay [7] is T2, D(2) dopamine receptor. It counts as functional, cell-based, HEK293T.
The target of assay [8] is T3, D(3) dopamine receptor. In words: Agonist activity at human D3 receptor stably expressed in HEK293T cells co-expressing ElucN-betaarr2 hD3R-ElucC by beta-arrestin2 recruitment assay. It counts as functional, cell-based.
The target in assay [9] is Histamine H1 receptor (Homo sapiens, UniProt P35367).
Chain of Histamine H1 receptor (P35367 whole entry): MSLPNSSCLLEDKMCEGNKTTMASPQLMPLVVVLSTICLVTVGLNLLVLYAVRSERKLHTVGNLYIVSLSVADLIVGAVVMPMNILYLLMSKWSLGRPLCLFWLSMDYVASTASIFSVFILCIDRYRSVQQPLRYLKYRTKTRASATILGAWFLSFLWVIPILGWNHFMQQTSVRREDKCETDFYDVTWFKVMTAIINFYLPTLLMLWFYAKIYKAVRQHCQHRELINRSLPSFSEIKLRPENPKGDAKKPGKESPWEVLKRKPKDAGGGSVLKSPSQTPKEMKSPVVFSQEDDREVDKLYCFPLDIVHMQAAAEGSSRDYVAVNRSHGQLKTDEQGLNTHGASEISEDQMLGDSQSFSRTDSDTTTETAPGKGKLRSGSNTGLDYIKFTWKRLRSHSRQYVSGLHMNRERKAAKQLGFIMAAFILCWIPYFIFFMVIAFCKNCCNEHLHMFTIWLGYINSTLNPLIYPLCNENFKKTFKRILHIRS
Assay [10] deals with Histamine H4 receptor (Homo sapiens, UniProt Q9H3N8).
Chain of Histamine H4 receptor (Q9H3N8 whole entry): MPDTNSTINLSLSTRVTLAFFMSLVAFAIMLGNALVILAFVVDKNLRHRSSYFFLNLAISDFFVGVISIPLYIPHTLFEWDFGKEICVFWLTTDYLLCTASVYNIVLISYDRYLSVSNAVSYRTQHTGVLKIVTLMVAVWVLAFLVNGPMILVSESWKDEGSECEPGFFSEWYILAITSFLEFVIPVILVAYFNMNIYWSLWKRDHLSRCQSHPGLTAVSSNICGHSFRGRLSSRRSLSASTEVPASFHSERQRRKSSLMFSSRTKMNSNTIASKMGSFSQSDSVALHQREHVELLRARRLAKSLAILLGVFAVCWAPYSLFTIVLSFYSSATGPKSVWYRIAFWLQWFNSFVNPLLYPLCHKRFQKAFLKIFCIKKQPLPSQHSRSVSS
Assay [11] concerns the target T1, Histamine H2 receptor. The experiment in a line: Agonist activity at human histamine H2 receptor stably expressed in HEK293T cells co-expressing NlucN-mGs/hH2R-NlucC assessed as induction of mini-Gs protein recruitment using furimazine as substrate measured for 45 mins by luminescence assay.
For assay [12], the target named is Histamine H2 receptor (Cavia porcellus) (UniProt P47747). The experiment in a line: Agonist activity at guinea pig histamine H2 receptor stably transfected in HEK293T cells co-expressing NlucN-mGs/gpH2R-NlucC assessed as maximum efficacy at 100 uM by mini-G protein recruitment assay relative to histamine. It is filed as functional, cell-based.
Chain of Histamine H2 receptor (Cavia porcellus) (P47747 whole entry): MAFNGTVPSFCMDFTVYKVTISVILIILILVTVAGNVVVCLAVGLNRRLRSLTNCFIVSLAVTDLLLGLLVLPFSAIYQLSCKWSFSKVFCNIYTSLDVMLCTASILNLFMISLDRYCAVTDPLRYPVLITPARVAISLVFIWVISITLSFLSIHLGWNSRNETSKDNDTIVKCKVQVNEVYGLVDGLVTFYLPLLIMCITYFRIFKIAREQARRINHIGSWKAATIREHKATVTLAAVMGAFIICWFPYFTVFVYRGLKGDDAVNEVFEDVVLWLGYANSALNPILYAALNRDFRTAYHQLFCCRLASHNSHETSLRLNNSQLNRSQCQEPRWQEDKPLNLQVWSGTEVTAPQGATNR
In assay [13] the target is T4, Histamine H2 receptor (Cavia porcellus, UniProt P47747). In words: Agonist activity at guinea pig histamine H2 receptor stably transfected in HEK293T cells co-expressing NlucN-mGs/gpH2R-NlucC by mini-G protein recruitment assay. It is filed as functional, cell-based.
T4 sequence (P47747 whole entry): as above
In assay [14] the target is T4, Histamine H2 receptor. The experiment in a line: Agonist activity at histamine H2 receptor in spontaneous beating guinea pig right atrium assessed as increase in heart beat. It is filed as functional, tissue-based, Right cardiac atrium.
The target in assay [15] is Histamine H2 receptor (Cavia porcellus) (UniProt P47747). The experiment in a line: Agonist activity at histamine H2 receptor in spontaneous beating guinea pig right atrium assessed as increase in heart beat at 30 uM relative to histamine. As to conditions: Right cardiac atrium. It counts as functional, tissue-based.

T1 sequence (P25021 whole entry): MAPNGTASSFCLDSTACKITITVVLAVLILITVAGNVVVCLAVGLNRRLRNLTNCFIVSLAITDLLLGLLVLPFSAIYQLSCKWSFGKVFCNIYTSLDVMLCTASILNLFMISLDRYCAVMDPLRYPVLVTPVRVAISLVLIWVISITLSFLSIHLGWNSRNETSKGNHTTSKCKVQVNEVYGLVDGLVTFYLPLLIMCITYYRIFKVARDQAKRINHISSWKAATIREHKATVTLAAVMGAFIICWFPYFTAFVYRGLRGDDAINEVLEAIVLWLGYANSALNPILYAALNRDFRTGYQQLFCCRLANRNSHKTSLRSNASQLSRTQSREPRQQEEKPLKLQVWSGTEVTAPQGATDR
Chain of Histamine H3 receptor (Q9Y5N1 whole entry): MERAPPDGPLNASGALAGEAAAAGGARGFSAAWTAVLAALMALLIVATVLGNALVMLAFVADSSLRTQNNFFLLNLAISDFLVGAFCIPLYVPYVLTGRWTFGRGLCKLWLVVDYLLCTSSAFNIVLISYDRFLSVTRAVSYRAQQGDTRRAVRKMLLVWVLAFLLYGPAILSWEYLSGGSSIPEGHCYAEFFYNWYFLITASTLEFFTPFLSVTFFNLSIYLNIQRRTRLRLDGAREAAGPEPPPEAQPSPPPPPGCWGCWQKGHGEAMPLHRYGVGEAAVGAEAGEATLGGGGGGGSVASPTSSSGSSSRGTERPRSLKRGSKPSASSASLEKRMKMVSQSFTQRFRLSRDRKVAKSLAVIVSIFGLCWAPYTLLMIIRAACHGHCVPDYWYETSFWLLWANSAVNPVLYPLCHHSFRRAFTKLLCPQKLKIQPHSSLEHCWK

`CC(CNC(=O)/N=C(\N)NCCCc1nnc(N)s1)C1CCCCC1` (configuration not stated): the Ki was 0.0195 µM in assay [1]; 2.75 µM in [2]; 1.62 µM in assay [3]; 0.234 µM in assay [4]; 7.41 µM in assay [9]; 12.6 µM in [10]. Further, the EC50 is 0.135 µM in [5]; 0.0132 µM in [6]; more than 10 µM in [7]; 1.35 µM in assay [8]; 0.0107 µM in [11]. Further, the dissociation constant Kd in assay [9] came to 0.0045 µM; in [10], 0.016 µM.
As for `C[C@@H](NC(=O)/N=C(\N)NCCCc1nnc(N)s1)c1ccccc1`, the Ki was 0.0129 µM in assay [1]; more than 10 µM in [2]; more than 10 µM in assay [3]; 3.24 µM in [4]; more than 10 µM in [9]; more than 10 µM in [10]. The Emax in assay [12] came to 90%; in [15], 98%. Further, the EC50 in assay [5] was 0.282 µM; in assay [13] it was 0.0251 µM; in assay [14] it was 0.00288 µM; in [7], more than 10 µM; in assay [8] it was 1.07 µM; in [11], 0.02 µM. The Kd in [9] is 0.0045 µM; in assay [10] it was 0.016 µM.
For `N/C(=N\C(=O)NCCCCCCNC(=O)/N=C(\N)NCCCc1nnc(N)s1)NCCCc1nnc(N)s1`, the Ki in assay [1] was 0.00525 µM; in [2] it was 10 µM; in assay [3], 0.955 µM; in assay [9], 3.55 µM; in assay [10], more than 10 µM. Also, the EC50 was 0.407 µM in [5], 0.0347 µM in assay [6], 1.12 µM in assay [7] and 0.02 µM in [11]. Also, the Kd in [9] was 0.0045 µM; in [10], 0.016 µM.
For the molecule `CC(NC(=O)/N=C(\N)NCCCc1nnc(N)s1)c1cccc(F)c1` (configuration not stated), the Ki in assay [1] was 0.00813 µM; in assay [2], more than 10 µM; in assay [3], more than 10 µM; in assay [4] it was 0.661 µM; in [9] it was 10.5 µM; in assay [10], more than 10 µM. Moreover, the results for the Emax in assay [12] and in assay [15] were 93% and 110%, respectively. Besides, the EC50 in assay [5] is 0.0759 µM; in assay [13], 0.00692 µM; in assay [14] it was 0.000912 µM; in assay [7] it was more than 10 µM; in [8] it was 1.91 µM; in assay [11], 0.00813 µM. Further, the Kd in [9] worked out at 0.0045 µM; in [10], 0.016 µM.
Take `CCCCCCNC(=O)/N=C(\N)NCCCc1nnc(N)s1`: the Ki is 0.00513 µM in assay [1]; more than 10 µM in assay [2]; more than 10 µM in assay [3]; 0.589 µM in assay [4]; 5.01 µM in assay [9]; more than 10 µM in [10]. Moreover, the results for the Emax in assay [12] and in assay [15] were 96% and 106%, respectively. In addition, the EC50 was 1.07 µM in assay [5]; 0.00229 µM in [13]; 0.00479 µM in assay [14]; more than 10 µM in assay [7]; 0.813 µM in assay [8]; 0.00603 µM in assay [11]. Moreover, the values for the Kd in assay [9] and in [10] were 0.0045 µM and 0.016 µM, respectively.
